The subject of series [1] is Hepatitis C virus. The series is described as follows: Inhibition of Hepatitis C virus 1b J4 recombinant NS5B Cdelta 21 RNA dependent RNA polymerase overexpressed in Escherichia coli BL21 (DE3) assessed as [alpha-33P]UTP incorporation by RdRp primer-independent transcription assay. More on the design: species or system Hepatitis C virus subtype 1b. In outline:
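De novo (primer-independent) RdRp assay: 190 nM NS5BΔ21 (1b J4) with 86 nM HCV 3′ UTR template RNA, 0.5 mM each ATP/GTP/CTP, 10 μM UTP plus [α-³³P]UTP, in 20 mM Tris-HCl pH 7.5, 1 mM DTT, 5 mM MgCl₂, 20 mM NaCl. Incubated 2 h at room temperature, stopped with EDTA/tRNA, TCA-precipitated on filters, and scintillation-counted. Quadruplicate.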

The subject of series [2] is MT4. Put plainly: Cytotoxicity against human MT4 cells after 3 days by ATPLite assay. It counts as cell-based. The conditions noted are these: mt4, 72 h, 72 h. An outline of the steps:
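MT4 cells, 5,000 per well, were incubated 3 days at 37°C with eight serial fourfold compound dilutions. Cytotoxicity was read as intracellular ATP by ATPlite 1step luminescence. Values are means ± SD from two to eight independent experiments in quadruplicate.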
(ATP-based viability assays read luminescence as a measure of living cells.)

A further series has as its system HepG2. The series is described as follows: Cytotoxicity against human HepG2 cells after 72 hrs by resazurin assay. It is filed as cell-based. The conditions noted are these: hepg2, 72 h, 72 h. An outline of the steps:
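Cells were tested against eight serial fourfold dilutions for 72 h, at 3,000 cells/well for HEK293T and 4,000 cells/well for HepG2. Viability was read by resazurin staining. Values are means ± SD from two to eight independent experiments in quadruplicate.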

In series [3] the test system is MT4. Put plainly: (§1) Cytotoxicity against LTR-Luc transfected human MT4 cells […] after 3 days by ATPLite assay. It counts as cell-based. The note with it: mt4, 72 h, 72 h.
The test system of series [4] is Hepatitis C virus. Put plainly: Inhibition of Hepatitis C virus 1b J4 recombinant NS5B Cdelta 21 RNA dependent RNA polymerase overexpressed in Escherichia coli BL21 (DE3) by RdRp primer-dependent transcription assay. More on the design: species or system Hepatitis C virus subtype 1b.
The nature of series [5]: Cytotoxicity against human HuH7 cells after 5 days by resazurin assay. It counts as cell-based, Huh-7. The conditions noted are these: huh-7, 120 h, 120 h. In outline:
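Subconfluent HCV 1b subgenomic replicon cells, 500 per well and grown without G418, were incubated for 5 days with eight serial fourfold compound dilutions. Viability was read by resazurin. Values are means ± SD from two to eight independent experiments in quadruplicate.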
In general terms: Resazurin is reduced to fluorescent resorufin, in cell work by metabolically active cells.

Series [6] is described as follows: Cytotoxicity against CMV-Luc transfected human HuH7 cells after 5 days. It is filed as cell-based, Huh-7. The conditions noted are these: for CC50 at 120 h: CMV-Luc transfected HuH7 cells.
For series [7], the system named is Hepatitis C virus. Put plainly: Antiviral activity against Hepatitis C virus 1b infected in human HuH7 cells assessed as inhibition of viral replication after 3 days by luciferase reporter assay. It is filed as functional, organism-based, Hepacivirus hominis, genotype 1b, Huh-7. An outline of the steps: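 HCV 1b subgenomic luciferase reporter replicon (clone ET) cells, 2,500 per well, were exposed to a nine-point 1/4 dilution series for 3 days. Replication was read as luciferase activity. Values are means ± SD from 2 to 23 independent experiments run in quadruplicate.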
In general terms: Reporter assays use an easily measured gene product as a stand-in for the process of interest.

The test system of series [8] is Hepatitis C virus. The series is described as follows: Inhibition of Hepatitis C virus 1b J4 recombinant NS5B Cdelta 21 RNA dependent RNA polymerase mediated formation of first phosphodiester bond during the polymerization reaction at 10 uM after 60 mins. The note with it: Hepatitis C virus subtype 1b. In outline: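 Buffer was 50 mM HEPES pH 7.5, 5 mM MgCl2, 5 mM MnCl2, 10 mM KCl, 1 mM DTT, at room temperature. In the time course, incubation was lengthened with inhibitor held at 10 μM. Products were phenol-extracted, ethanol-precipitated, denatured 3 min at 95°C, run on 8 M urea–20% polyacrylamide gels, and imaged.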

Series [9] can be described thus: Inhibition of Dengue virus RNA-dependent RNA polymerase. In outline:
(§2)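 Each enzyme–compound pair was tested in duplicate over 0.8 to 100 μM, with 100 μM as the highest dose. Each run included a no-inhibitor control, a solvent dilution (0.016 to 2% DMSO) and the relevant reference inhibitor. Percent inhibition at 100 μM was recorded for polymerase γ.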

The target in the next series is DNA polymerase beta (Homo sapiens, UniProt P06746). The series is described as follows: Inhibition of human DNA polymerase beta. In outline: as §2
The nature of series [10]: as §1. It counts as cell-based.
Series [11] relates to Hepatitis C virus. Put plainly: Inhibition of Hepatitis C virus 1b J4 recombinant NS5B Cdelta 21 RNA dependent RNA polymerase overexpressed in Escherichia coli BL21 (DE3). More on the design: species or system Hepatitis C virus subtype 1b.
In series [12] the target is T1, DNA polymerase alpha catalytic subunit (Homo sapiens, UniProt P09884).
T1 sequence (P09884 whole entry): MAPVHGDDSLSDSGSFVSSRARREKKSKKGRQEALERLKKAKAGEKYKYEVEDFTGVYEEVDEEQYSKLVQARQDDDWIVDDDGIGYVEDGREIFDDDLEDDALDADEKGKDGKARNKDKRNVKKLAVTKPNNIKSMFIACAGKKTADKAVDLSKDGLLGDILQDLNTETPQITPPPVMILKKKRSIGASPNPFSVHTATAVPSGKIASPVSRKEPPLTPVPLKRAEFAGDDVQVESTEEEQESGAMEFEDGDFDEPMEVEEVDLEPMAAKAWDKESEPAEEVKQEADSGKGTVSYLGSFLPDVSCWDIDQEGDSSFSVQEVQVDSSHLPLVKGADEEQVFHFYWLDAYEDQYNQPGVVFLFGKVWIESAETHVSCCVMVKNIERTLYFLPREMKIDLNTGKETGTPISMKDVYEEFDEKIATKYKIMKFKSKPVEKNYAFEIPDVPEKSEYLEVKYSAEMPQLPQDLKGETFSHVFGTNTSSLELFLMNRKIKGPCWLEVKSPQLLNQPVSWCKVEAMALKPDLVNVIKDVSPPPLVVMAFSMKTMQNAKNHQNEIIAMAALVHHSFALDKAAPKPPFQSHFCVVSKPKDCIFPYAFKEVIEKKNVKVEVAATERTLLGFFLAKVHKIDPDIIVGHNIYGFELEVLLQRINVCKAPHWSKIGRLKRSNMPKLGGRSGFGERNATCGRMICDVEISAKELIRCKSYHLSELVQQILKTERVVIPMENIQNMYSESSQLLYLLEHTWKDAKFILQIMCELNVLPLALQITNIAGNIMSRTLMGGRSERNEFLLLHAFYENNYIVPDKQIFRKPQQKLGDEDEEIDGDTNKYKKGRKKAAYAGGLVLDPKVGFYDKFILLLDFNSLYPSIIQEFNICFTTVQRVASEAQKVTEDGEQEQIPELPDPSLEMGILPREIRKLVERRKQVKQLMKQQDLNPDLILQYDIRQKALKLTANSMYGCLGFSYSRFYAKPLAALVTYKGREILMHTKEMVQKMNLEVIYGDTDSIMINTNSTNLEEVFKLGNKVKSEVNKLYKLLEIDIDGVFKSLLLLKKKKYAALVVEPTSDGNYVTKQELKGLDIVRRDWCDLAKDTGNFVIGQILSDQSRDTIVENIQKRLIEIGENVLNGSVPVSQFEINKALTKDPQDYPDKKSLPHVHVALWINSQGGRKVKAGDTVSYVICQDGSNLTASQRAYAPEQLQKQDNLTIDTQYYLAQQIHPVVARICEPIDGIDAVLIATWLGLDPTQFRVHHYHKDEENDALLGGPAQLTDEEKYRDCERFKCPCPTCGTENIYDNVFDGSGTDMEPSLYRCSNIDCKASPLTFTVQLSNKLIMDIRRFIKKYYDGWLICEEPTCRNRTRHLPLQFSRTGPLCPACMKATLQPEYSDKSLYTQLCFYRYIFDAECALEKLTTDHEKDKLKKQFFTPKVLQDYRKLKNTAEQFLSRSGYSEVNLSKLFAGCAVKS
The series is described as follows: Inhibition of human DNA polymerase alpha. An outline of the steps: as §2

Series [13] addresses Human immunodeficiency virus type 1 reverse transcriptase (Human immunodeficiency virus 1, UniProt Q72547). Put plainly: Inhibition of Human immunodeficiency virus 1 reverse transcriptase expressed in Escherichia coli by scintillation proximity assay. In outline: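 N-terminal His6 HIV-1 RT was expressed in E. coli BL21(DE3), induced overnight at 37°C with 0.4 mM IPTG. The homodimer was purified by Ni-NTA and heparin chromatography. Activity was measured by scintillation proximity assay at 2.5 nM enzyme, with efavirenz as reference inhibitor.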

Series [14] addresses T2, DNA polymerase subunit gamma-1 (Homo sapiens, UniProt P54098).
T2 sequence (P54098 whole entry): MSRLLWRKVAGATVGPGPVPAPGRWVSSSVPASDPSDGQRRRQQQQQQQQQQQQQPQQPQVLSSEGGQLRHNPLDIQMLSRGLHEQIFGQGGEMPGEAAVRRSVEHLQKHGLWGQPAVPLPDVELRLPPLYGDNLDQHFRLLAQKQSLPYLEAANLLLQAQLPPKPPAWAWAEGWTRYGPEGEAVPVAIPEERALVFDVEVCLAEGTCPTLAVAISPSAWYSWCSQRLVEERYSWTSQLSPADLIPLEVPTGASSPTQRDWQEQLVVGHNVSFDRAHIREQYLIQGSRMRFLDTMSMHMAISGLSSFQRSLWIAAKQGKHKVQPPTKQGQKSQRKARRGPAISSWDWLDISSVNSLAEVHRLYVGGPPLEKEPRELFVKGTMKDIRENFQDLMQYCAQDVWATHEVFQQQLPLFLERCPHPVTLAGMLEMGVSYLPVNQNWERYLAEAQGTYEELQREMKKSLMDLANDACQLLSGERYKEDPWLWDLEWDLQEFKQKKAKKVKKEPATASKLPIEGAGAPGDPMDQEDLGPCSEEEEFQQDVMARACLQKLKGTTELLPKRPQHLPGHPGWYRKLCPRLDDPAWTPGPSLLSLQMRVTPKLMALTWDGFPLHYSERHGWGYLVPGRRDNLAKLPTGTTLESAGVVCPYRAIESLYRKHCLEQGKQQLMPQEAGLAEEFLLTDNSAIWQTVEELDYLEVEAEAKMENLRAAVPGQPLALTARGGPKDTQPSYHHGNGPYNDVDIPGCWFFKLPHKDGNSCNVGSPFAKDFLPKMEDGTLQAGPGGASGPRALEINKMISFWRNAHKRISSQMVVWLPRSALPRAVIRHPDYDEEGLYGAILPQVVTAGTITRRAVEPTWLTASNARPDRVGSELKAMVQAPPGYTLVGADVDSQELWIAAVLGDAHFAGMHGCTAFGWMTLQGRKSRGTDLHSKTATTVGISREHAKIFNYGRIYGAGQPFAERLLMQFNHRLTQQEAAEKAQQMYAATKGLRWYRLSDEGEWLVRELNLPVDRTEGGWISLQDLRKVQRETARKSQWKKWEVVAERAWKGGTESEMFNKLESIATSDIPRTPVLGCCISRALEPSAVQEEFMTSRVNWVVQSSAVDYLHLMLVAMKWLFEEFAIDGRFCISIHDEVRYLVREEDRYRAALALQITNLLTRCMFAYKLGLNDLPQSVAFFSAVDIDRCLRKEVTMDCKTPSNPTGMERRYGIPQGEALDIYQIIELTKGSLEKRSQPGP
Put plainly: Inhibition of human DNA polymerase gamma. In outline: as §2

The target in series [15] is T3, DNA polymerase subunit gamma-1 (Homo sapiens) (UniProt P54098).
T3 sequence (whole entry): T2 sequence (P54098 whole entry)
Put plainly: Inhibition of human DNA polymerase gamma at 100 uM. In outline:
as §2

Where [16] appears, read: Hepatitis C virus, genotype 1b, Huh-7, 72 h.

SMILES strings stand for the structures. Active and inactive are the calls of the source. The rule behind the calls is not given here.

Broadly, the IC50 is the concentration that gives 50% inhibition. What is called CC50 is the concentration giving 50% cytotoxicity. One may read the EC50 as the concentration that produces a half-maximal response. The inhibition is the relative decrease from the control value, in per cent.

For the compound `CC(=O)N1c2cccc(O)c2NC2=C(C(=O)CC(C)(C)C2)C1c1ccc(OCc2ccccc2)cc1Cl` (single isomer, unassigned; 7b), the IC50 is 18.5 µM in the series with Hepatitis C virus [1] and 12.5 µM in the series with Hepatitis C virus [4]. The CC50 was 38.4 µM with MT4 [2]; over 25 µM with HepG2; 14.4 µM in the series on MT4 [3]; 23.8 µM in series [5]; 10.1 µM in series [6] (huh-7, 120 h, 120 h). In addition, the EC50 with Hepatitis C virus [7] (huh-7) came to 2.1 µM.
Regarding `CC(=O)N1c2ccccc2NC2=C(C(=O)CC(C)(C)C2)C1c1ccc(OCc2ccccc2)c(Cl)c1` (single isomer, unassigned; 4a), the inhibition entry with Hepatitis C virus [8] was “Active”.
Consider `COc1ccc(C2C3=C(CC(C)(C)CC3=O)Nc3ccccc3N2C(C)=O)cc1OCc1ccccc1` (configuration not stated), for which the IC50 in series [9] is over 100 µM; against DNA polymerase beta it was over 100 µM; with Hepatitis C virus [11] it was 7.9 µM; in [12] it was over 100 µM; in series [13], over 32 µM; in series [14] it was over 100 µM. Moreover, half-maximal cytotoxicity in series [10] (CC50 at 72 h) was put at 32 µM. In addition, half-maximal cytotoxicity in [6] (CC50 at 120 h) was put at 32 µM. Moreover, the EC50 in the series on Hepatitis C virus [7] (setting [16]) came out at 12.3 µM.
With `CC(=O)N1c2ccccc2NC2=C(C(=O)CC(C)(C)C2)C1c1ccc(Cl)cc1Cl` (configuration not stated), the IC50 in [9] is over 100 µM; against DNA polymerase beta, over 100 µM; in series [12] it was over 100 µM; in series [13], over 32 µM; in series [14], over 100 µM. Also, the CC50 at 72 h in series [10] was 32 µM. The compound also came in with an inhibition in series [15] of 30%. Besides, in [6], the CC50 at 120 h came out at 32 µM. The EC50 in the series with Hepatitis C virus [7] (setting [16]) was over 32 µM.

These data come from ChEMBL document CHEMBL1671641, “1,5-benzodiazepines, a novel class of hepatitis C virus polymerase nonnucleoside inhibitors” (Antimicrob Agents Chemother, 2008).
